Assay results: ChEMBL document CHEMBL2390926, “Identification of novel FLT3 kinase inhibitors” (Eur J Med Chem, 2013)
The source made the active and inactive calls. The calls are words filed in the database; no cut-off is given here.

Experiments:
[1] = target: Receptor tyrosine-protein kinase erbB-2 (Homo sapiens) (UniProt P04626); test: Inhibition of ERBB2 (unknown origin) transfected in mouse Ba/F3 cells at 1 uM after 24 hrs; assay type: cell-based; conditions: BaF3
Outline: (§1)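 Kinase specificity panel: each Ba/F3 line transformed with one of 24 tyrosine kinases depends on that kinase to grow. Cells were given compound at 1 or 5 µM for 24 h, with DMSO as comparator. Percentage growth was read by ATP-lite luminescence and reported as mean ± SEM.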

[2] = Cytotoxicity against mouse BA/F3 cells transfected with FLT3-ITD after 24 hrs by plate reader analysis; conditions: BaF3, 24 h
[3] = target: NT-3 growth factor receptor (Homo sapiens) (UniProt Q16288); test: Inhibition of NTRK3 (unknown origin) transfected in mouse Ba/F3 cells at 1 uM after 24 hrs; assay type: cell-based; conditions: BaF3
BaF3 = test: Cytotoxicity against mouse BA/F3 cells transfected with FLT3-ITD at 1 uM after 24 hrs by plate reader analysis; assay type: functional, cell-based
[4] = target: Proto-oncogene tyrosine-protein kinase Src (Homo sapiens) (UniProt P12931); test: Inhibition of SRC (unknown origin) transfected in mouse Ba/F3 cells at 1 uM after 24 hrs; assay type: cell-based; conditions: BaF3
[5] = target: Vascular endothelial growth factor receptor 3 (Homo sapiens) (UniProt P35916); test: Inhibition of FLT4 (unknown origin) transfected in mouse Ba/F3 cells at 1 uM after 24 hrs; assay type: cell-based; conditions: BaF3; outline: as §1
[6] = target: T1, Ephrin type-A receptor 1 (Homo sapiens) (UniProt P21709); test: Inhibition of EPHA1 (unknown origin) transfected in mouse Ba/F3 cells at 1 uM after 24 hrs; assay type: cell-based; conditions: BaF3; outline: as §1
T1 sequence (whole entry): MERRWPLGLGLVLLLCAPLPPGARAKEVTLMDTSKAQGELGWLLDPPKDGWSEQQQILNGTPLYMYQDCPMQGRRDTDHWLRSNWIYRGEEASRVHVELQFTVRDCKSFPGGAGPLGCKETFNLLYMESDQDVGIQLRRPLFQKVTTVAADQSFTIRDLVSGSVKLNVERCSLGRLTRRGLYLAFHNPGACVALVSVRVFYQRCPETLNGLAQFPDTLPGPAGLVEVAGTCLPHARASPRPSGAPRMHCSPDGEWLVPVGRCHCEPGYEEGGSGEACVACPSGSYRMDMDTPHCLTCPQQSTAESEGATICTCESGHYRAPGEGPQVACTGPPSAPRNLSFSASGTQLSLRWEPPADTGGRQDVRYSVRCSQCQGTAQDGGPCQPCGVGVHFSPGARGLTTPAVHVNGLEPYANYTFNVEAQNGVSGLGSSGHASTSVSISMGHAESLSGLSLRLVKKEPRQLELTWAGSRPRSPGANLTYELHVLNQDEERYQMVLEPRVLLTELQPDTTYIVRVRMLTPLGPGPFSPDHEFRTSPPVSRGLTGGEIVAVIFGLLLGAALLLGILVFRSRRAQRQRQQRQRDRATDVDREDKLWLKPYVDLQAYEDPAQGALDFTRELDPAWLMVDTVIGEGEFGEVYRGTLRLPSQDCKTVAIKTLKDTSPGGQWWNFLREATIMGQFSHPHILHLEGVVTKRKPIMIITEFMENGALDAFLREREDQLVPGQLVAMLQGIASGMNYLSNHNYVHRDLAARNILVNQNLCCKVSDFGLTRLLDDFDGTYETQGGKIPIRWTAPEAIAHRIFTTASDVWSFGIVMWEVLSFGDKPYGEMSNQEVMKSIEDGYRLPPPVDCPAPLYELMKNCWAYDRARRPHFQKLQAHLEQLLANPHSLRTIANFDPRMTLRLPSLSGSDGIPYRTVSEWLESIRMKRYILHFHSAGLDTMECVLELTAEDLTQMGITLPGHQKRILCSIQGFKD

MV4-11 = test: Cytotoxicity against human MV4-11 cells after 72 hrs by plate reader analysis; assay type: functional, cell-based; conditions: MV4-11, 72 h
[7] = target: T2, Megakaryocyte-associated tyrosine-protein kinase (Homo sapiens) (UniProt P42679); test: Inhibition of MATK1 (unknown origin) transfected in mouse Ba/F3 cells at 1 uM after 24 hrs; assay type: cell-based; conditions: BaF3
T2 sequence (whole entry): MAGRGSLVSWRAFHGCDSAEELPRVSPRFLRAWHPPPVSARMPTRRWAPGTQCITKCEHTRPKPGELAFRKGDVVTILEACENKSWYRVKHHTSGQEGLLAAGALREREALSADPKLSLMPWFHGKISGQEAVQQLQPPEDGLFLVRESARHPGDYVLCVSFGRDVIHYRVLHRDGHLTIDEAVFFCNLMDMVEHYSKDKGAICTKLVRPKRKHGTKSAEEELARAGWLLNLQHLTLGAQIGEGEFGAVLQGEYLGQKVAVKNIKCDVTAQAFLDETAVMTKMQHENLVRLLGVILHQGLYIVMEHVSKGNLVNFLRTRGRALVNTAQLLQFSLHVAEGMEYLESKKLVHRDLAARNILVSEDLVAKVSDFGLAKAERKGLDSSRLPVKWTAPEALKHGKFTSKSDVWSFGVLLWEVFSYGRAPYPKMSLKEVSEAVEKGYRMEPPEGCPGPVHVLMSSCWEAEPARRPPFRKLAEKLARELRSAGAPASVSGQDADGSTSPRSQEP

[8] = target: Ephrin type-A receptor 5 (Homo sapiens) (UniProt P54756); test: Inhibition of EPHA5 (unknown origin) transfected in mouse Ba/F3 cells at 1 uM after 24 hrs; assay type: cell-based; conditions: BaF3; outline: as §1
Sequence of Ephrin type-A receptor 5 (Homo sapiens) (P54756 whole entry): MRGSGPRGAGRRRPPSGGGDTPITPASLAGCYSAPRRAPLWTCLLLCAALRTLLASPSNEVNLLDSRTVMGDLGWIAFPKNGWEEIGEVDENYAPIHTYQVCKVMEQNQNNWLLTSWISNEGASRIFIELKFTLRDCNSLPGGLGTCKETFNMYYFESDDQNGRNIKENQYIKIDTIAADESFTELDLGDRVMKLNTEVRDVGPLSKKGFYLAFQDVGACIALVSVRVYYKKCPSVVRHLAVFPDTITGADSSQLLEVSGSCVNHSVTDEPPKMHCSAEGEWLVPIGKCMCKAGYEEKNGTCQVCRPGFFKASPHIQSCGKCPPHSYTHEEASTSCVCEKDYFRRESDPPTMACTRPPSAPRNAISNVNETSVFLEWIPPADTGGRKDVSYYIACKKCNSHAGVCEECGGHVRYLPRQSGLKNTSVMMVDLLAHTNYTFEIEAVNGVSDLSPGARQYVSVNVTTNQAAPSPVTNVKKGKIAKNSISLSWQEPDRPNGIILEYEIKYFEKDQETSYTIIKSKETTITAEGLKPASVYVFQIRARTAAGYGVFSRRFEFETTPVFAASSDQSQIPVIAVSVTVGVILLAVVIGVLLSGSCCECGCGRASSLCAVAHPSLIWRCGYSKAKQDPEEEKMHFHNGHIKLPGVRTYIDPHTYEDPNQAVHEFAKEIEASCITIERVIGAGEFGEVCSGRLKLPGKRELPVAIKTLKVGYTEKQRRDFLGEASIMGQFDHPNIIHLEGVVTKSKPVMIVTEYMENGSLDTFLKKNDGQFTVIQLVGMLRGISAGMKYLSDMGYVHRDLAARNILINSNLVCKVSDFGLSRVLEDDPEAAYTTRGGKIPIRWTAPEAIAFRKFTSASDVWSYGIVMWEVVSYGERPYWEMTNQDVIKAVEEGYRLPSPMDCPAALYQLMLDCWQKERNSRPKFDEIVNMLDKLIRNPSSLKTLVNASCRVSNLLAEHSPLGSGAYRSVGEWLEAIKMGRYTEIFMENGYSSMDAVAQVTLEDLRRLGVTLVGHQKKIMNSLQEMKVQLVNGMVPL

Sequence of Proto-oncogene tyrosine-protein kinase Src (Homo sapiens) (P12931 2-536 limits assumed): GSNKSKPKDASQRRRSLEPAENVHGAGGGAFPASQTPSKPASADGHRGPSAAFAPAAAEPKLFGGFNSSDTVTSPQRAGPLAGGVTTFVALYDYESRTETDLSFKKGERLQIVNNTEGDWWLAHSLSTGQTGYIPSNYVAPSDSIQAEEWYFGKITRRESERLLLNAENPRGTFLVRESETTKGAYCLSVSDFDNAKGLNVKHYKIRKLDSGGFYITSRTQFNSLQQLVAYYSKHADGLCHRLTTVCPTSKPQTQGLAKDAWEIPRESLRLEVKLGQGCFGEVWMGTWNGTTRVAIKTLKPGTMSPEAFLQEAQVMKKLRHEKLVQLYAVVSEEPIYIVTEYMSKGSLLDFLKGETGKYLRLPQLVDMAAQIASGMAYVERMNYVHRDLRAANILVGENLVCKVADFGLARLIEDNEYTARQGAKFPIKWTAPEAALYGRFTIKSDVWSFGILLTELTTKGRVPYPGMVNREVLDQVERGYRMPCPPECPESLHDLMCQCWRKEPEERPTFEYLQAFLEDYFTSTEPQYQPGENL
Sequence of NT-3 growth factor receptor (Homo sapiens) (Q16288 32-839 limits assumed): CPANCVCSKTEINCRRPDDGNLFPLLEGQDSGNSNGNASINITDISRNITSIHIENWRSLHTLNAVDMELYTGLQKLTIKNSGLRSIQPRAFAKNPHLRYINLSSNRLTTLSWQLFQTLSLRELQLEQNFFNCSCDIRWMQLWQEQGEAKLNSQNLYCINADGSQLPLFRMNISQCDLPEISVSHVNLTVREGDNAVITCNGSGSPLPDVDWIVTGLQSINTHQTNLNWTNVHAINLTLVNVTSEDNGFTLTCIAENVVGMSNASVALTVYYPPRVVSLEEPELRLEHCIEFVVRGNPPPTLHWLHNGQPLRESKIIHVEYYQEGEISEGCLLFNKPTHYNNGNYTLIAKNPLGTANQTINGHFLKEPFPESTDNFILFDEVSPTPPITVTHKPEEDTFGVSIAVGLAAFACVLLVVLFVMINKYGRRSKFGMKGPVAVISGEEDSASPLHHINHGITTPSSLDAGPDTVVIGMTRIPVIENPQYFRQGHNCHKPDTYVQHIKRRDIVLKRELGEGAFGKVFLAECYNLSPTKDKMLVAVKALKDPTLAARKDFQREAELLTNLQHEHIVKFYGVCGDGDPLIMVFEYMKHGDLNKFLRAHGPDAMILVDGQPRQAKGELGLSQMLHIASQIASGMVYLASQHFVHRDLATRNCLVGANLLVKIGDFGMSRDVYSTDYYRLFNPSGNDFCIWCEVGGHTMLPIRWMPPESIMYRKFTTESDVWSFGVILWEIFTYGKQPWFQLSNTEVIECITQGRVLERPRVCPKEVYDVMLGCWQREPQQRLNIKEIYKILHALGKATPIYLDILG
Sequence of Vascular endothelial growth factor receptor 3 (Homo sapiens) (P35916 whole entry): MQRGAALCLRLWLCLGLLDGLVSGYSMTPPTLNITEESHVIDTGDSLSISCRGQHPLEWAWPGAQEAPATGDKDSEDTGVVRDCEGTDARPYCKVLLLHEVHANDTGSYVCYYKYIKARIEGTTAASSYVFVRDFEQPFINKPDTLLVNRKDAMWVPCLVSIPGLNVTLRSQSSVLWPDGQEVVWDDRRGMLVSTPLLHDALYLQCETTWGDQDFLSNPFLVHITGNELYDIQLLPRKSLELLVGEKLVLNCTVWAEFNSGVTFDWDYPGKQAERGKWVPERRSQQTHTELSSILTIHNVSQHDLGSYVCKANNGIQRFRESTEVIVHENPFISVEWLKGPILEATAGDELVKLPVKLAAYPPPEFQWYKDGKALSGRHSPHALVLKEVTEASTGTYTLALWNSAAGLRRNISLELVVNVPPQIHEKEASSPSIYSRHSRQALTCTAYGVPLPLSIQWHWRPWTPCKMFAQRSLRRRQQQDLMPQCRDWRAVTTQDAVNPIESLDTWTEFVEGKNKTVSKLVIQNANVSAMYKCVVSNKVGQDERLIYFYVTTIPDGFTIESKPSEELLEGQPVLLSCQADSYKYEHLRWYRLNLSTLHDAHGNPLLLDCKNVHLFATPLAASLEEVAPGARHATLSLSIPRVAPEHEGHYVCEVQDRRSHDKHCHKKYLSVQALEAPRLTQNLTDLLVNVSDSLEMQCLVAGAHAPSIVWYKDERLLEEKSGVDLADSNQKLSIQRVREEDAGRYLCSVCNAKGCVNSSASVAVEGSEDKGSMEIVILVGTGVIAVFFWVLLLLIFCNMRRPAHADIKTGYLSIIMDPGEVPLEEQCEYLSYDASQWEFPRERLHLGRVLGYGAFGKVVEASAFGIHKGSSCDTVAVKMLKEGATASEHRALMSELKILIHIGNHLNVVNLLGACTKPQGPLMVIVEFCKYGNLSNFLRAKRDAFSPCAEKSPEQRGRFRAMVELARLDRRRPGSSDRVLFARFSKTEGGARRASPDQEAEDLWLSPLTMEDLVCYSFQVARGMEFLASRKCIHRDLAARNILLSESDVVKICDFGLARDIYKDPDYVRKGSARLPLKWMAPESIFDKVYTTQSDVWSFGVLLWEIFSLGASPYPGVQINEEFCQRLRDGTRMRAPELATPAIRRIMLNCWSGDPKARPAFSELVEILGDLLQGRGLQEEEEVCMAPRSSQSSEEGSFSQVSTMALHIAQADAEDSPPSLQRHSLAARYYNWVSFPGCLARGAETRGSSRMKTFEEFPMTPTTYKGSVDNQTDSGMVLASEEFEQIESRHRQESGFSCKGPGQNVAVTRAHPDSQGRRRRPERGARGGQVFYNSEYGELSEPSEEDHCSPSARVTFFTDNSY
Sequence of Receptor tyrosine-protein kinase erbB-2 (Homo sapiens) (P04626 whole entry): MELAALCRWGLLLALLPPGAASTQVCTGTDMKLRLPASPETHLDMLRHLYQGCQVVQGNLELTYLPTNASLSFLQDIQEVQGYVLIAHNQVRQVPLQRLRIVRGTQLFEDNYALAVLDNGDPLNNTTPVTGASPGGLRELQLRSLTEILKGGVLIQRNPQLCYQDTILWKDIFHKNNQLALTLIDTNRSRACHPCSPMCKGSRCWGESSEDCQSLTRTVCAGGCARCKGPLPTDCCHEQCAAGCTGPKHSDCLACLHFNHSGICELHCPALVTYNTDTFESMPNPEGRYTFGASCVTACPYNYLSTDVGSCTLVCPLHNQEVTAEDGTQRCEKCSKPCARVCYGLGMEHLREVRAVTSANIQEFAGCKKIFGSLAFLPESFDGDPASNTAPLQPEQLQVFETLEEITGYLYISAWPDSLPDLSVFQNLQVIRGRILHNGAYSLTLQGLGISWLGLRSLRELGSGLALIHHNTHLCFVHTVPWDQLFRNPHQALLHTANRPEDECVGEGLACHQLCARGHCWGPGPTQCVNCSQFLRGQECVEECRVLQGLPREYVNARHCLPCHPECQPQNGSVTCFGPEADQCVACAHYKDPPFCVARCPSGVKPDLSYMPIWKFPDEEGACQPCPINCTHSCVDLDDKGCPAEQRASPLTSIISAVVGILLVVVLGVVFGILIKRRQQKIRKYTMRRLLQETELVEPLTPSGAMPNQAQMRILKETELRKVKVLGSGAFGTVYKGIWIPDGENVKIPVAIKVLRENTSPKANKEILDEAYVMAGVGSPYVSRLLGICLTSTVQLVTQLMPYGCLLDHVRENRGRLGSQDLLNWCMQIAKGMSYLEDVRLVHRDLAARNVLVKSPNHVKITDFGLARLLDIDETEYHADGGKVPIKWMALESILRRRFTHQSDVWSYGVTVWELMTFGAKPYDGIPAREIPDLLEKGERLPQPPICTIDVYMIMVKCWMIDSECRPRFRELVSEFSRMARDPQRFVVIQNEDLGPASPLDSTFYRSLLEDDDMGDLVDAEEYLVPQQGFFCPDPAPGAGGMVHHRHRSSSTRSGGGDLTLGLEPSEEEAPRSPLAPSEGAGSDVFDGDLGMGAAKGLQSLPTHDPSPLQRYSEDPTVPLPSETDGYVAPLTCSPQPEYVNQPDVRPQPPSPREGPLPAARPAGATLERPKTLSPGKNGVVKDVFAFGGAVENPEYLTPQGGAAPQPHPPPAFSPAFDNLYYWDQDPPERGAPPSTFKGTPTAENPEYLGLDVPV

| SMILES | inhibition [1] | EC50 [2] [nM] | inhibition [3] | Activity (BaF3) | inhibition [4] | inhibition [5] | inhibition [6] | EC50 (MV4-11) [nM] | inhibition [7] | inhibition [8] |
| --- | --- | --- | --- | --- | --- | --- | --- | --- | --- | --- |
| COc1ccc(C(=O)Nc2cc(-c3ccccc3)[nH]n2)cc1 | inactive | 36 | inactive | Active | inactive | inactive | inactive | 142 | inactive | inactive |
| Fc1ccc(-c2n[nH]cc2-c2ccncc2)cc1Cl | – | 405 | – | Active | – | – | – | 2760 | – | – |
| Cc1ccc(-c2cc(NC(=O)c3ccc(F)cc3)[nH]n2)cc1 | inactive | 138 | inactive | Active | inactive | inactive | inactive | 2820 | inactive | inactive |
| Cc1cccc(C(=O)Nc2cc(-c3ccc(F)cc3)n[nH]2)c1 | inactive | 296 | inactive | Active | inactive | inactive | inactive | 1780 | inactive | inactive |
| Cc1ccc(-n2cnc3cc(Nc4nnc(C)c5ccccc45)ccc32)cc1 | – | 717 | – | Active | – | – | – | 3410 | – | – |
